Measured values: ChEMBL document CHEMBL1143217, “Bioisosteric replacement of dihydropyrazole of 4S-(-)-3-(4-chlorophenyl)-N-methyl-N'-[(4-chlorophenyl)-sulfonyl]-4-phenyl-4,5-dihydro-1H-pyrazole-1-caboxamidine (SLV-319) a potent CB1 receptor antagonist by imidazole and oxazole” (2008)
Structures can show the parent of a compound that is named as a salt.

Columns and labels:
[1] = target: Cannabinoid receptor 1 (Homo sapiens) (UniProt P21554); experiment: Antagonist activity at human CB1 receptor expressed in CHO cells assessed as forskolin-induced cAMP accumulation per ug of protein at 10 uM in presence of WIN-55212-2; format: functional, cell-based
Cannabinoid receptor 1 (Homo sapiens), sequence (P21554 whole entry): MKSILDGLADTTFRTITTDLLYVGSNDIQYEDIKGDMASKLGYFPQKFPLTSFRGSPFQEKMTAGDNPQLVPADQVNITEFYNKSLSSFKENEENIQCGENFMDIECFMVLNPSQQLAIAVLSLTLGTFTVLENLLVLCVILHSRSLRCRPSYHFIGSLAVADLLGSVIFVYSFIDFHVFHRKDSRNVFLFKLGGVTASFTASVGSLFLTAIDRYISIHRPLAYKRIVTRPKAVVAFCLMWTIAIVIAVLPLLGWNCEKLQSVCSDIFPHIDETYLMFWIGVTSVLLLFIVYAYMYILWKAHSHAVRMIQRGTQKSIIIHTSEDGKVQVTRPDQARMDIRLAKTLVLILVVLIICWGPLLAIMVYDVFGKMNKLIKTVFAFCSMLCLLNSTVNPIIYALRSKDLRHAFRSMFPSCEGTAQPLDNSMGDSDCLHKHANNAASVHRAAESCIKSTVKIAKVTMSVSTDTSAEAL
Outline: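 CHO-K1 cells stably expressing human CB1 were kept in HAM's F12 with 10% heat-inactivated dialyzed FBS and 0.8 mg/mL G-418. Cells were seeded at 50,000/well, grown 16–18 h, then preincubated 30 min at 37 °C with 0.25% fatty-acid-free BSA, IBMX 0.1 mM and RO20-1724 0.1 mM. Drugs were added for 5 min, then forskolin (10, final) for 20 min. Cells were lysed in 0.1 N HCl/0.1% Triton for cAMP ELISA. Mean ± SD, duplicate, ≥3 experiments.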

Rattus norvegicus = experiment: Inhibition of 5% sucrose solution intake in Zucker fa/fa rat at 10 mg/kg, po on day 7 after 1 hr; format: functional
Outline: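 Female Zucker fa/fa rats (10–12 weeks, 300–350 g) were trained on six consecutive days, without food or water during sessions. On day 7 they were randomized (n = 6/group) and dosed orally at 10 mg/kg in 0.5% CMC-Na/water (2 mL/kg). One hour later they had 5% sucrose for 4 h. Intake (g) and % inhibition vs control; mean ± SEM; one-way ANOVA with Dunnett's test.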

Activity [1] [pmol]	SMILES	inhibition in vivo at 10 mg/kg (Rattus norvegicus) [%]
0.6	CN/C(=N/S(=O)(=O)c1ccc(Cl)cc1)c1nc(-c2ccccc2)c(-c2ccc(Cl)cc2)o1	4.3
0.55	CN/C(=N/S(=O)(=O)c1ccc(Cl)cc1)c1cn(-c2ccc(Cl)cc2)c(-c2ccccc2)n1	6.7
	Cc1c(C(=O)NN2CCCCC2)nn(-c2ccc(Cl)cc2Cl)c1-c1ccc(Cl)cc1 [RIMONABANT HYDROCHLORIDE]	36.1
1.3	CN/C(=N/S(=O)(=O)c1ccc(Cl)cc1)c1nc(-c2ccc(Cl)cc2)c(-c2ccccc2)o1	0.6
1.22	CN/C(=N/S(=O)(=O)c1ccc(Cl)cc1)C1CN(c2ccccc2)C(c2ccc(Cl)cc2)=N1 (configuration not stated)	14.4
	CN/C(=N\S(=O)(=O)c1ccc(Cl)cc1)N1C[C@H](c2ccccc2)C(c2ccc(Cl)cc2)=N1 [IBIPINABANT]	37.6
0.94	CN/C(=N/S(=O)(=O)c1ccc(Cl)cc1)C1CN(c2ccc(Cl)cc2)C(c2ccccc2)=N1 (configuration not stated)	2.2
